{"source": "ChEMBL document CHEMBL1955811", "about": "“Inhibition of colony-stimulating-factor-1 signaling in vivo with the orally bioavailable cFMS kinase inhibitor GW2580” (Proc Natl Acad Sci U S A, 2005)", "key": {"[1]": {"experiment": "Growth inhibition of CSF1-stimulated mouse M-NFS-60 cells after 3 days by spectrophotometry", "format": "functional", "settings": "NFS-60, 72 h", "how_it_was_run": "(§1)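 Cells cultured so that added serum or growth factor gave linear growth. Compound tested as a 10- to 12-point dose-response with a top concentration of 20 μM.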"}, "Mus musculus [2]": {"system": "Mus musculus", "experiment": "Inhibition of LPS-stimulated IL-6 production in CSF-1 primed mouse at 40 mg/kg, po administered 0.5 hr before LPS challenge post CSF-1 priming measured […] after LPS challenge", "format": "functional"}, "Osteoclast [3]": {"system": "Osteoclast", "experiment": "Inhibition of human osteoclast degradation of bone assessed as reduction in 23C6(+) cells with more than 3 nuclei per cm2 of bone at 3 uM after 3 days by immunocytochemistry (reference value: 854 +/- 122 cells/cm2 of bone)", "format": "functional"}, "HUVEC": {"system": "HUVEC", "experiment": "Growth inhibition of VEGF-stimulated HUVEC after 3 days by spectrophotometry", "format": "cell-based", "settings": "Homo sapiens, 72 h", "how_it_was_run": "as §1"}, "Mus musculus [4]": {"system": "Mus musculus", "experiment": "Increase in LPS-stimulated IL-6 production in mouse at 40 mg/kg, po administered 4.5 hr before LPS challenge measured […] after LPS challenge"}, "[5]": {"experiment": "Protein binding in cell-culture media with 10% fetal calf serum at 3 uM", "format": "ADME, cell-free, Bos taurus", "settings": "cattle, read-out: PB (converted)", "how_it_was_run": "(§2)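 Compound at 3 μM was added to triplicate samples and incubated 1 h at 37°C. Samples were centrifuged through a 30,000-MW filter (1,500 × g, 15 min, 4°C). Percent bound was calculated from compound concentrations in the filtrate and retentate.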"}, "Mus musculus [6]": {"system": "Mus musculus", "experiment": "Inhibition of thioglycolate-induced macrophage influx into peritoneal cavity in mouse at 80 mg/kg, po BID starting 1 hr before thioglycolate challenge for 4 days", "format": "functional", "how_it_was_run": "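Female C3H/HEN mice (22-26 g) were dosed orally with compound suspended in 0.5% hydroxypropylmethylcellulose/0.1% Tween 80 (0.2 ml per mouse). Thioglycolate (1.5 ml) was injected i.p. on day 0. On day 4, the peritoneum was lavaged with 5 ml cold PBS containing 40 units/ml heparin, and cells were counted by hemocytometer in 0.1% crystal violet. Data are mean ± SEM; Dunnett's test.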"}, "[7]": {"experiment": "Inhibition of PTH-induced Wistar rat fetal long bone degradation assessed as labeled 45Ca release in to media at 0.1 to 0.3 uM after 48 hrs by liquid scintillation spectrometry", "format": "functional", "how_it_was_run": "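Fetal rat long bones preloaded with 45CaCl2 and incubated for 24 h. PTH and compound then added; release of labelled calcium into the medium measured 48 h later.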"}, "Osteoclast [8]": {"system": "Osteoclast", "experiment": "Inhibition of human osteoclast degradation of bone assessed as reduction in 23C6(+) cells with more than 3 nuclei per cm2 of bone at 10 uM after 3 days by immunocytochemistry (reference value: 854 +/- 122 cells/cm2 of bone)", "format": "functional"}, "Monocyte": {"system": "Monocyte", "experiment": "Inhibition of CSF-1-stimulated growth of freshly isolated human monocytes at 1 uM preincubated for 30 mins before inducer addition measured after 5 days by WST-1 method", "format": "functional", "settings": "read-out: GI"}, "[9]": {"experiment": "Cmax in mouse at 20 mg/kg, po", "format": "ADME, organism-based", "set-up": "dose 20 mg/kg, route oral", "settings": "in vivo", "how_it_was_run": "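Female mice given single oral doses (20 or 80 mg/kg) in 0.5% HPMC/0.1% Tween 80. Three mice killed with CO2 per time point; plasma extracted with isopropyl alcohol/acetonitrile, then vortexed, sonicated and centrifuged. Quantified by LC/MS (APCI positive mode, multiple-reaction monitoring) against a standard curve prepared in plasma.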"}, "[10]": {"experiment": "Protein binding in cell-culture media with rat plasma at 3 uM", "format": "ADME, cell-free", "settings": "read-out: PB (converted)", "how_it_was_run": "as §2"}, "NFS-60 [11]": {"system": "NFS-60", "experiment": "Antitumor activity in mouse M-NFS-60 cells allografted in po dosed CD-1 nude mouse assessed as inhibition of tumor cell growth in peritoneal cavity compound starting 1 hr before challenge twice a day for 4 days measured after 4 days", "format": "functional, organism-based", "how_it_was_run": "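CD-1 nude female mice (22-26 g); 1 × 10^7 M-NFS-60 cells in PBS injected i.p. Oral dosing b.i.d. at 20 and 80 mg/kg as a suspension in 0.5% hydroxypropylmethylcellulose/0.1% Tween 80 (0.2 ml per mouse), starting 1 h before cell injection. Peritoneal cells recovered by cold PBS-heparin lavage on day 4 and counted by hemocytometer after crystal violet dilution. Mean ± SEM; Dunnett's test.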"}, "Mus musculus [12]": {"system": "Mus musculus", "experiment": "Inhibition of LPS-stimulated TNF production in CSF-1 primed mouse at 40 mg/kg, po administered 0.5 hr before LPS challenge post CSF-1 priming measured […] after LPS challenge", "format": "functional"}, "NCI-N87": {"system": "NCI-N87", "experiment": "Growth inhibition of serum-stimulated human NCI-N87 cells after 3 days by spectrophotometry", "format": "functional, cell-based", "settings": "NCI-N87, 72 h", "how_it_was_run": "as §1"}, "Mus musculus [13]": {"system": "Mus musculus", "experiment": "Inhibition of LPS-stimulated TNF production in CSF-1 primed mouse at 40 mg/kg, po administered 4.5 hr before LPS challenge and CSF-1 priming measured […] after LPS challenge", "format": "functional"}, "Osteoclast [14]": {"system": "Osteoclast", "experiment": "Inhibition of human osteoclast attachment to plastic surface assessed cells per cm2 of plastic at 3 uM after 3 days by immunocytochemistry (reference value: 9723 +/- 1380 cells/cm2 of plastic)", "format": "functional", "how_it_was_run": "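Human PBMCs from a healthy volunteer (5 × 10^5 cells in MEM/10% FCS) were seeded on plastic coverslips with RANKL and CSF-1 (30 ng/ml each) for 10 days, with medium changed every 3 days. Compound was added on day 10 (0.1% DMSO final). On day 13, total cells on the coverslips were counted by immunocytochemistry. Data are mean ± SEM.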"}, "[15]": {"system": "Peritoneal macrophage cell", "experiment": "Effect on LPS-induced TNF production in mouse intraperitoneal macrophages pretreated with CSF-1 at 0.03906 to 20 uM compound incubated for 30 mins before LPS stimulation measured after 20 hrs by ELISA", "format": "functional, cell-based"}, "NFS-60 [16]": {"system": "NFS-60", "experiment": "Growth inhibition of CSF1-stimulated mouse M-NFS-60 cells at 0.7 uM after 3 days by spectrophotometry", "format": "functional"}, "PBMC": {"system": "PBMC", "experiment": "Effect on LPS-induced IL-6 production in human PBMC at 0.03906 to 20 uM preincubated for 30 mins before LPS stimulation measured after 20 hrs by ELISA", "format": "functional, cell-based"}}, "note": "pIC50: −log10 of the molar value. Activity calls are given as the source filed them. The calls are words filed in the database; no cut-off is given here."}
{"smiles": "COc1ccc(COc2ccc(Cc3cnc(N)nc3N)cc2OC)cc1", "note": "[GW632580X]", "values": [{"measurement": "pIC50", "setting": "[1]", "result": 6.48}, {"measurement": "inhibition in vivo at 40 mg/kg", "setting": "Mus musculus [2]", "result": -6, "unit": "%"}, {"measurement": "Activity", "setting": "Osteoclast [3]", "result": "120 /cm2"}, {"measurement": "pIC50", "setting": "HUVEC", "result": 4.92}, {"measurement": "Activity", "setting": "Mus musculus [4]", "result": "Active"}, {"measurement": "fraction unbound at 3 µM", "setting": "[5]", "result": 0.76}, {"measurement": "inhibition in vivo at 80 mg/kg", "setting": "Mus musculus [6]", "result": 25, "unit": "%"}, {"measurement": "inhibition (INH)", "setting": "[7]", "result": 30, "unit": "%"}, {"measurement": "Activity", "setting": "Osteoclast [8]", "result": "34 /cm2"}, {"measurement": "inhibition of growth at 1 µM", "setting": "Monocyte", "result": 100, "unit": "%"}, {"measurement": "Cmax", "setting": "[9]", "result": 50, "unit": "nM"}, {"measurement": "fraction unbound at 3 µM", "setting": "[10]", "result": 0.05}, {"measurement": "growth inhibition (GI)", "setting": "NFS-60 [11]", "result": "Dose-dependent effect"}, {"measurement": "inhibition in vivo at 40 mg/kg", "setting": "Mus musculus [12]", "result": 63, "unit": "%"}, {"measurement": "pIC50", "setting": "NCI-N87", "result": "< 4.52"}, {"measurement": "inhibition in vivo at 40 mg/kg", "setting": "Mus musculus [13]", "result": 58, "unit": "%"}, {"measurement": "Activity", "setting": "Osteoclast [14]", "result": "3369 /cm2"}, {"measurement": "Activity", "setting": "[15]", "result": "inactive"}, {"measurement": "growth inhibition (GI)", "setting": "NFS-60 [16]", "result": "Active"}, {"measurement": "Activity", "setting": "PBMC", "result": "inactive"}]}
